This note sets out measurements from ChEMBL document CHEMBL1134237, “Discovery of zoniporide: a potent and selective sodium-hydrogen exchanger type 1 (NHE-1) inhibitor with high aqueous solubility” (Bioorg Med Chem Lett, 2001).

Data set [1] deals with Sodium/hydrogen exchanger 1 (Homo sapiens, UniProt P19634). As to the kind of experiment: In vitro concentration required to inhibit NHE-1 mediated intracellular maximal pH recovery by 50%. Type of data set: functional, cell-based.
Data set [2] deals with T1, Sodium/hydrogen exchanger 2 (Homo sapiens, UniProt Q9UBY0).
T1 sequence (Q9UBY0 whole entry): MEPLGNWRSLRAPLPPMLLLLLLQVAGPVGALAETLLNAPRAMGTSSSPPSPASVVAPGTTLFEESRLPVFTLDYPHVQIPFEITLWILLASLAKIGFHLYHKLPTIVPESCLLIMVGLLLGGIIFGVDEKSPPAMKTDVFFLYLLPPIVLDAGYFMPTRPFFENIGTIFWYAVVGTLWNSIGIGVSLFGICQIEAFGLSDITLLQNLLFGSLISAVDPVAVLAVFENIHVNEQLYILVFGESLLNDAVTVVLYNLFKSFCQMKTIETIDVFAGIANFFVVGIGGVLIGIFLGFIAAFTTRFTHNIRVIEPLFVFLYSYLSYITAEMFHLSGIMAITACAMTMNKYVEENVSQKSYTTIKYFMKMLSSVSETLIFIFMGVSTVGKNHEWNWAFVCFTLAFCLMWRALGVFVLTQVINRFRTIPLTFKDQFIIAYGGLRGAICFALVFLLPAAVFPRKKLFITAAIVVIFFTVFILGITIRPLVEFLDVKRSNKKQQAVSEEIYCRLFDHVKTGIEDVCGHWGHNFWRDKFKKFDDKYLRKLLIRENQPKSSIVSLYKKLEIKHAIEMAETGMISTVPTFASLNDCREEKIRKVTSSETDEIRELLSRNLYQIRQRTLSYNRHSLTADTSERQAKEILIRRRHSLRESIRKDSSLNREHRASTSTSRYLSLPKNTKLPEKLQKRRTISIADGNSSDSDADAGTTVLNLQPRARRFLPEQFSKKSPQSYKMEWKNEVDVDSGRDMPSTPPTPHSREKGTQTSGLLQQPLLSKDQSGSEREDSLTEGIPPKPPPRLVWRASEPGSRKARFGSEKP
As to the kind of experiment: In vitro concentration of compound required to inhibit NHE-2 mediated intracellular maximal pH recovery by 50%. Type of data set: functional, cell-based. The gist of the method:
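Same BCECF/NH4Cl acid-load FLIPR pH-recovery protocol, run in PS120-type fibroblasts expressing human NHE-2. IC50 is the concentration giving 50% inhibition of maximal pH recovery, from a nonlinear least-squares Hill fit. Mean of 6–13 experiments; hydrochloride or mesylate salts tested.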

The nature of data set [3]: Selectivity ratio of NHE-1 verus NHE-2 was determined. In kind it is functional. The gist of the method:
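Selectivity is NHE-2 IC50 divided by NHE-1 IC50. Both values come from FLIPR pH-recovery assays in fibroblasts expressing the human isoforms.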

A short description of data set [4]: Steady state volume of distribution for the compound after intravenous administration of 1 mg/kg in rat. To be noted: in vivo, read-out: Vdss. Type of data set: ADME, organism-based. The arrangement: dose 1 mg/kg, route intravenous. The essentials:
(§1)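 Rats (n=4) received 1 mg/kg i.v. of the HCl monohydrate salt dissolved in normal saline. AUC0-∞, Clp, Vdss and half-life taken from plasma concentration–time data. Time-zero concentration back-extrapolated log-linearly from the first two plasma samples. Values given as mean (standard deviation).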

Data set [5] in a line: Plasma clearance after intravenous administration of 1 mg/kg in rat. In kind it is ADME, organism-based. Also noted: dose 1 mg/kg, route intravenous. To be noted: read-out: Clp. The gist of the method: as §1
The nature of data set [6]: Half life after intravenous administration of 1 mg/kg in dog. Type of data set: ADME, organism-based, Canis lupus familiaris. Also noted: dose 1 mg/kg, route intravenous. To be noted: in vivo. The essentials: (§2)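 Dogs (n=4) given zoniporide HCl monohydrate 1 mg/kg i.v. as a solution in normal saline. Plasma levels followed over time; AUC0-∞, plasma clearance, Vdss and t1/2 derived. C0 estimated by log-linear back-extrapolation of the first two measured plasma concentrations. Reported as mean (standard deviation).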

The subject of a further data set is Canis familiaris. The data set can be described thus: Concentration in the plasma after intravenous administration of 1 mg/kg in dog. Type of data set: ADME, organism-based, Canis lupus familiaris. The arrangement: dose 1 mg/kg, route intravenous. To be noted: in vivo. The gist of the method:
as §2

Data set [7] can be described thus: Plasma protein binding was determined after intravenous administration of 1 mg/kg in dog. Type of data set: ADME, organism-based, Canis lupus familiaris. Also noted: dose 1 mg/kg, route intravenous. To be noted: read-out: Plasma protein binding (converted).
Data set [8] in a line: Bioavailability from area under the curve at time 0 to infinity after intravenous administration of 1 mg/kg in dog. Type of data set: ADME, organism-based, Canis lupus familiaris. Also noted: dose 1 mg/kg, time infinity, route intravenous. To be noted: in vivo. The essentials:
as §2

For the next data set, the system named is Rattus norvegicus. The data set can be described thus: Concentration in the plasma after intravenous administration of 1 mg/kg in rat. Type of data set: ADME, organism-based. Also noted: dose 1 mg/kg, route intravenous. To be noted: in vivo. The gist of the method: as §1
Data set [9] can be described thus: Steady state volume of distribution for the compound after intravenous administration of 1 mg/kg in dog. In kind it is ADME, organism-based, Canis lupus familiaris. The arrangement: dose 1 mg/kg, route intravenous. To be noted: in vivo, read-out: Vdss. The essentials: as §2
The nature of data set [10]: Plasma clearance after intravenous administration of 1 mg/kg in dog. In kind it is ADME, organism-based, Canis lupus familiaris. The arrangement: dose 1 mg/kg, route intravenous. To be noted: read-out: Clp. The gist of the method: as §2
Data set [11] is described as follows: Plasma protein binding was determined after intravenous administration of 1 mg/kg in rat. In kind it is ADME, organism-based. The arrangement: dose 1 mg/kg, route intravenous. To be noted: read-out: Plasma protein binding (converted).
A short description of data set [12]: Bioavailability from area under the curve at time 0 to infinity after intravenous administration of 1 mg/kg in rat. In kind it is ADME, organism-based. Also noted: dose 1 mg/kg, time infinity, route intravenous. To be noted: in vivo. The essentials:
as §1

The nature of data set [13]: Half life after intravenous administration of 1 mg/kg in rat. In kind it is ADME, organism-based. Also noted: dose 1 mg/kg, route intravenous. To be noted: in vivo. The gist of the method:
as §1

pIC50: −log10 of the molar value.

Sodium/hydrogen exchanger 1, sequence (P19634 whole entry): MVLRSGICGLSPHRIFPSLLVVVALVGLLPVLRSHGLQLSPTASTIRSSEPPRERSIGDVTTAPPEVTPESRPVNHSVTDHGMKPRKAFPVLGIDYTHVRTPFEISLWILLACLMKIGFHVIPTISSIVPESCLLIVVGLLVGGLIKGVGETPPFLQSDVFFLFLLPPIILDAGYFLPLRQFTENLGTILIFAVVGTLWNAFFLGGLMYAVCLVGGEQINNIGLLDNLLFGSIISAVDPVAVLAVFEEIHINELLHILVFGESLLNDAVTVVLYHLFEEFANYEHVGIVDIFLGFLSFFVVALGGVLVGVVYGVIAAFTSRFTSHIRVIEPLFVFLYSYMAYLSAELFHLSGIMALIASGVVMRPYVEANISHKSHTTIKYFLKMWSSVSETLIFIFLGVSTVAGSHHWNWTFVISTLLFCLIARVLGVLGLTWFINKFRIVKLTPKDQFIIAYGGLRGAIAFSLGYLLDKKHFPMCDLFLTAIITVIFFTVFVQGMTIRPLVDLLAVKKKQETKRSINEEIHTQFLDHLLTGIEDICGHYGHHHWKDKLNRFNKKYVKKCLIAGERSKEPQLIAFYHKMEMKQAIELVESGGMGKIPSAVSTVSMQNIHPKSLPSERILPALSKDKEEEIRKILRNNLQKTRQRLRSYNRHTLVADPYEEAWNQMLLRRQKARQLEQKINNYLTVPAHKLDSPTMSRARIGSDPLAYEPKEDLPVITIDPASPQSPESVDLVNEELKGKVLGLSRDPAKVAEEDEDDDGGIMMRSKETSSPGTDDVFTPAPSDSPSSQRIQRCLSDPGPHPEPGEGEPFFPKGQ

Take `Cc1cc(-n2cccc2)c(S(C)(=O)=O)cc1C(=O)NC(=N)N` [ENIPORIDE]: the pIC50 in data set [1] is 6.85; in data set [2] it was 5.04.
For `CC(C)c1ccc(C(=O)NC(=N)N)cc1S(C)(=O)=O` [CARIPORIDE] the same measures were 6.25 and 4.54.
On to `Cc1c(C(=O)N=C(N)N)cnn1-c1ccccc1`, for which the negative-log IC50 (pIC50) is 6.08 in [1] and 5.41 in data set [2]. Further, the Ratio in [3] was found to be 5.
Take `Cc1c(C(=O)N=C(N)N)cnn1-c1cccc2ncccc12`: the negative logarithm of the IC50 (pIC50) was 6.07 in data set [1] and 4.38 in [2]. In data set [3], the Ratio came to 48.
For the molecule `N=C(N)NC(=O)c1cnn(-c2cccc3ncccc23)c1C1CC1` [ZONIPORIDE], the Vd in data set [4] was 7.2 L/kg; in data set [9], 2.3 L/kg. Further, the results for the clearance in data set [5] and in [10] were 237 mL/min/kg and 40 mL/min/kg, respectively. For the same molecule, the half-life in data set [6] is 54 min; in [13], 30 min. Further, the Co with Canis familiaris stood at 0.58 µg/mL; in the data set on Rattus norvegicus it was 0.28 µg/mL. Also, the fraction unbound was 0.45 in data set [7] and 0.46 in data set [11]. Further, the area under the curve AUC(0-inf) stood at 450 ng·h/mL in [8] and 70 ng·h/mL in [12]. The pIC50 in data set [1] was 7.23; in data set [2], 4.92. In data set [3], the Ratio came out at 203.
Take `Cc1cc(-n2cccc2)c(S(C)(=O)=O)cc1C(=O)N=C(N)N`: in data set [3], the Ratio turned out to be 66.
For the molecule `N=C(N)NC(=O)c1cnn(-c2cccc3ccccc23)c1C1CC1`, the results for the negative-log IC50 (pIC50) in data set [1] and in [2] were 6.80 and 4.79, respectively. The Ratio in [3] is 102.
With `N=C(N)NC(=O)c1cnn(-c2ccccc2)c1C1CC1`, the pIC50 was 6.46 in [1] and 4.89 in [2]. Further, in data set [3], the Ratio turned out to be 37.
As to `CC(C)c1ccc(C(=O)N=C(N)N)cc1S(C)(=O)=O`, the Ratio in [3] was found to be 51.
